Experimental data taken from ChEMBL document CHEMBL2163200, “Synthesis, biological evaluation, and structure-activity relationships of novel substituted N-phenyl ureidobenzenesulfonate derivatives blocking cell cycle progression in S-phase and inducing DNA double-strand breaks” (J Med Chem, 2012).
Activity calls are given as the source filed them. The rule behind the calls is not given here.

Legend:
Jurkat [1] = assay: Cell cycle arrest in human Jurkat E6-1 cells assessed as accumulation at S phase at 8.3 uM after 24 hrs by FACS flow cytometry; format: functional
Outline: (§1)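 Jurkat E6 T-lymphoblasts in RPMI 1640 with 10% FBS, 37 °C, 5% CO2. […] Chicken red blood cells were added as internal standard. Cells were fixed in ice-cold EtOH and stained with 1 μg/mL DAPI on ice for 1 h before flow cytometry of phase distribution. Vehicle control was 0.5% DMSO.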

Jurkat [2] = assay: Cell cycle arrest in human Jurkat E6-1 cells assessed as accumulation at G0/G1 phase at 8.3 uM after 24 hrs by FACS flow cytometry; format: functional
Outline: (§2)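 Jurkat E6 cells cultured in RPMI 1640 with 10% FBS at 37 °C, 5% CO2. Compounds serially diluted in medium, starting 50% above the M21 IC50. 4.0 × 10^5 cells were exposed for 24 h. Cells were washed with PBS, chicken red blood cells added as internal standard, and fixed in ice-cold EtOH. After 1 h on ice in PBS with 1 μg/mL DAPI, phase distribution was read by flow cytometry. DMSO-treated cells served as control.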

MCF7 = assay: Cytotoxicity against human MCF7 cells after 48 hrs by SRB assay; format: functional, cell-based; conditions: MCF7, 48 h
Outline: (§3)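 NCI sulforhodamine B protocol. Cells were grown in high-glucose DMEM with 5% FBS and seeded per well at 4 × 10^3 (HT-29), 3.5 × 10^3 (M21) or 3 × 10^3 (MCF-7), then allowed 24 h to attach. Serial dilutions from 200 μM to 780 nM final were applied in DMSO <0.5% for 48 h. Cells were fixed with cold TCA (10% final) and stained with SRB, with absorbance read at 530–568 nm. Growth inhibition was computed against day-0 plates, giving the 50% inhibitory concentration. At least two experiments in triplicate, CV <10%.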

Jurkat [3] = assay: Cell cycle arrest in human Jurkat E6-1 cells assessed as accumulation at G2/M phase at 8.3 uM after 24 hrs by FACS flow cytometry; format: functional
Outline: (§4)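 Jurkat E6 cells grown in RPMI 1640 with 10% FBS at 37 °C, 5% CO2. Compounds were serially diluted in medium starting 50% above the M21 IC50. 4.0 × 10^5 cells were exposed for 24 h, then washed and spiked with chicken red blood cells as internal standard. Cells were fixed in ice-cold ethanol, stained with 1 μg/mL DAPI on ice for 1 h, and phase distribution was read by flow cytometry. The control was 0.5% DMSO.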

M21 [4] = assay: Cytotoxicity against human M21 cells after 48 hrs by SRB assay; format: functional, cell-based; conditions: M21, 48 h; outline: as §3
M21 [5] = assay: Induction of DNA damage response in human M21 cells assessed as phosphorylation of H2AX into gammaH2AX at IC50 after 24 hrs by DAPI staining-based immunofluorescence assay; format: functional, cell-based
Outline: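 M21 cells (1 × 10^5) on fibronectin-coated coverslips, grown 24 h, then exposed to agent for 24 h at 37 °C; 0.5% DMSO control. Fixed with 3.7% formaldehyde and permeabilized with 0.1% saponin/3% BSA. Probed with mouse anti-H2AX pS139 antibody for 2 h at room temperature. Nuclei counterstained with DAPI; nuclear γH2AX foci viewed by epifluorescence microscopy.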

Jurkat [6] = assay: Cell cycle arrest in human Jurkat E6-1 cells assessed as accumulation at G2/M phase at 14 uM after 24 hrs by FACS flow cytometry; format: functional; outline: as §2
Jurkat [7] = assay: Cell cycle arrest in human Jurkat E6-1 cells assessed as accumulation at S phase at 14 uM after 24 hrs by FACS flow cytometry; format: functional; outline: as §4
Jurkat [8] = assay: Cell cycle arrest in human Jurkat E6-1 cells assessed as accumulation at G0/G1 phase at 14 uM after 24 hrs by FACS flow cytometry; format: functional; outline: as §2
HT-29 = assay: Cytotoxicity against human HT-29 cells after 48 hrs by SRB assay; format: functional, cell-based; conditions: HT-29, 48 h; outline: as §3
Jurkat [9] = assay: Cell cycle arrest in human Jurkat E6-1 cells assessed as accumulation at G2/M phase at 15 uM after 24 hrs by FACS flow cytometry; format: functional; outline: as §2
[10] = Toxicity in fertilized chicken embryo assessed as mortality rate at 30 ug per egg, iv administered on day 11 measured on day 17 by CAM assay; format: organism-based, Gallus gallus; conditions: in vivo, read-out: Activity
Outline: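 Fertilized chicken eggs grafted on the CAM with HT-1080 cells (3.5 × 105/egg) received a 100 μL intravenous injection under the CAM on day 11. The drug was diluted in Cremophor EL/99% ethanol/PBS (1/1/14 v/v). Groups held 10–12 eggs and were incubated until day 17, when dead embryos and signs of toxicity were counted per group.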

HT-1080 = assay: Antitumor activity against human HT1080 cells xenografted in chicken chorioallantoic membrane assessed as inhibition of tumor growth at 30 ug per egg, iv administered on day 11 measured on day 17 by CAM assay; format: functional
Outline: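 HT-1080 fibrosarcoma cells (3.5 × 105/egg) were applied onto freshly exposed CAM of fertilized chicken eggs. On day 11, drug from a DMSO stock was diluted in Cremophor EL/99% ethanol/PBS (1/1/14 v/v) and 100 μL was injected into a vein under the CAM. Groups of 10–12 eggs were kept to day 17, embryos were euthanized at 4 °C for ≥4 h, and tumor wet weight was recorded.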

Jurkat [11] = assay: Cell cycle arrest in human Jurkat E6-1 cells assessed as accumulation at G0/G1 phase at 15 uM after 24 hrs by FACS flow cytometry; format: functional; outline: as §2
Jurkat [12] = assay: Cell cycle arrest in human Jurkat E6-1 cells assessed as accumulation at S phase at 15 uM after 24 hrs by FACS flow cytometry; format: functional; outline: as §4
Jurkat [13] = assay: Cell cycle arrest in human Jurkat E6-1 cells assessed as accumulation at G0/G1 phase at 26 uM after 24 hrs by FACS flow cytometry; format: functional; outline: as §2
Jurkat [14] = assay: Cell cycle arrest in human Jurkat E6-1 cells assessed as accumulation at S phase at 26 uM after 24 hrs by FACS flow cytometry; format: functional; outline: as §1
Jurkat [15] = assay: Cell cycle arrest in human Jurkat E6-1 cells assessed as accumulation at G2/M phase at 26 uM after 24 hrs by FACS flow cytometry; format: functional; outline: as §4
Jurkat [16] = assay: Cell cycle arrest in human Jurkat E6-1 cells assessed as accumulation at G2/M phase at 31 uM after 24 hrs by FACS flow cytometry; format: functional; outline: as §4
Jurkat [17] = assay: Cell cycle arrest in human Jurkat E6-1 cells assessed as accumulation at S phase at 31 uM after 24 hrs by FACS flow cytometry; format: functional; outline: as §1
Jurkat [18] = assay: Cell cycle arrest in human Jurkat E6-1 cells assessed as accumulation at G0/G1 phase at 31 uM after 24 hrs by FACS flow cytometry; format: functional; outline: as §2
Jurkat [19] = assay: Cell cycle arrest in human Jurkat E6-1 cells assessed as accumulation at G2/M phase at 22 uM after 24 hrs by FACS flow cytometry; format: functional; outline: as §4
Jurkat [20] = assay: Cell cycle arrest in human Jurkat E6-1 cells assessed as accumulation at S phase at 22 uM after 24 hrs by FACS flow cytometry; format: functional; outline: as §4
Jurkat [21] = assay: Cell cycle arrest in human Jurkat E6-1 cells assessed as accumulation at G0/G1 phase at 22 uM after 24 hrs by FACS flow cytometry; format: functional; outline: as §2
Jurkat [22] = assay: Cell cycle arrest in human Jurkat E6-1 cells assessed as accumulation at S phase at 16 uM after 24 hrs by FACS flow cytometry; format: functional; outline: as §4
Jurkat [23] = assay: Cell cycle arrest in human Jurkat E6-1 cells assessed as accumulation at G2/M phase at 16 uM after 24 hrs by FACS flow cytometry; format: functional; outline: as §2
Jurkat [24] = assay: Cell cycle arrest in human Jurkat E6-1 cells assessed as accumulation at G0/G1 phase at 16 uM after 24 hrs by FACS flow cytometry; format: functional; outline: as §2

Q: Which results are given for `Cc1ccccc1OS(=O)(=O)c1ccc(NC(=O)NCCCCl)cc1`?
A: Activity (Jurkat [1]): 70%; Activity (Jurkat [2]): 20%; IC50 (MCF7): 27 µM; Activity (Jurkat [3]): 10%; IC50 (M21 [4]): 25 µM; Activity (M21 [5]): Active

Q: For `CCCc1ccccc1OS(=O)(=O)c1cccc(NC(=O)NCCCCl)c1`, which Activity (Jurkat [6]) is on record?
A: Its Activity is 9%.

Q: And the Activity (Jurkat [7])?
A: The Activity was 39%.

Q: What about the Activity (Jurkat [8]) of the same compound?
A: Its Activity is 52%.

Q: What about the IC50 (HT-29) of the same compound?
A: The IC50 was 14 µM.

Q: What about the IC50 (MCF7) of the same compound?
A: Its IC50 is 14 µM.

Q: And the IC50 (M21 [4])?
A: Its IC50 is 15 µM.

Q: Which Activity (Jurkat [9]) does the source give for `CCc1ccccc1OS(=O)(=O)c1ccc(NC(=O)NCCCCl)cc1` here?
A: The Activity was 11%.

Q: What about the mortality at 6 days [10] of the same compound?
A: Its mortality at 6 days is 0%.

Q: And the TGI (HT-1080)?
A: Its TGI is 68%.

Q: What about the Activity (Jurkat [11]) of the same compound?
A: The Activity was 26%.

Q: What about the Activity (Jurkat [12]) of the same compound?
A: The Activity was 63%.

Q: And the IC50 (M21 [4])?
A: Its IC50 is 15 µM.

Q: What about the Activity (M21 [5]) of the same compound?
A: Its Activity is “Active”.

Q: With `CCCc1ccccc1NS(=O)(=O)c1cccc(NC(=O)NCCCCl)c1` as the compound, how does the Activity (Jurkat [13]) read?
A: Its Activity is 44%.

Q: And the Activity (Jurkat [14])?
A: Its Activity is 43%.

Q: What about the IC50 (HT-29) of the same compound?
A: Its IC50 is 15 µM.

Q: And the IC50 (MCF7)?
A: The IC50 was 18 µM.

Q: What about the Activity (Jurkat [15]) of the same compound?
A: The Activity was 13%.

Q: What about the IC50 (M21 [4]) of the same compound?
A: The IC50 was 23 µM.

Q: Which results are given for `O=C(NCCCCl)Nc1ccc(S(=O)(=O)Oc2ccc(O)cc2)cc1`?
A: Activity (Jurkat [16]): 12%; IC50 (HT-29): 50 µM; IC50 (MCF7): 51 µM; Activity (Jurkat [17]): 65%; IC50 (M21 [4]): 47 µM; Activity (M21 [5]): Active; Activity (Jurkat [18]): 23%

Q: For `CCCc1ccccc1NS(=O)(=O)c1ccc(NC(=O)NCCCCl)cc1`, which IC50 (HT-29) is on record?
A: Its IC50 is 26 µM.

Q: What about the IC50 (MCF7) of the same compound?
A: The IC50 was 35 µM.

Q: And the Activity (Jurkat [19])?
A: The Activity was 23%.

Q: And the IC50 (M21 [4])?
A: The IC50 was 38 µM.

Q: And the Activity (Jurkat [20])?
A: Its Activity is 41%.

Q: What about the Activity (Jurkat [21]) of the same compound?
A: The Activity was 36%.

Q: For `CCc1ccccc1NS(=O)(=O)c1ccc(NC(=O)NCCCl)cc1`, which Activity (Jurkat [22]) is on record?
A: Its Activity is 43%.

Q: What about the Activity (Jurkat [23]) of the same compound?
A: Its Activity is 16%.

Q: What about the IC50 (HT-29) of the same compound?
A: The IC50 was 40 µM.

Q: What about the IC50 (MCF7) of the same compound?
A: Its IC50 is 33 µM.

Q: What about the IC50 (M21 [4]) of the same compound?
A: The IC50 was 68 µM.

Q: What about the Activity (Jurkat [24]) of the same compound?
A: The Activity was 41%.
